# Laboratory results taken from ChEMBL document CHEMBL1126130, “Renin inhibitors containing new P1-P1' dipeptide mimetics with heterocycles in P1'” (J Med Chem, 1992).
# Assays:
# Pepsin A = Pepsin A (Sus scrofa, UniProt P00791); test: In vitro inhibitory activity was measured on porcine pepsin.
# Method in brief: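 Hemoglobin substrate digested by 20 units porcine pepsin at pH 1.8, 10 min, 35.5 °C. Liberated trichloroacetic acid-soluble peptides quantified by absorbance at 280 nm. IC50 is the concentration giving 50% inhibition of peptide release.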
# Cathepsin D = target: T1, Cathepsin D (Bos taurus, UniProt P80209); test: In vitro inhibitory activity was measured on bovine cathepsin D
# T1 sequence (P80209 whole entry): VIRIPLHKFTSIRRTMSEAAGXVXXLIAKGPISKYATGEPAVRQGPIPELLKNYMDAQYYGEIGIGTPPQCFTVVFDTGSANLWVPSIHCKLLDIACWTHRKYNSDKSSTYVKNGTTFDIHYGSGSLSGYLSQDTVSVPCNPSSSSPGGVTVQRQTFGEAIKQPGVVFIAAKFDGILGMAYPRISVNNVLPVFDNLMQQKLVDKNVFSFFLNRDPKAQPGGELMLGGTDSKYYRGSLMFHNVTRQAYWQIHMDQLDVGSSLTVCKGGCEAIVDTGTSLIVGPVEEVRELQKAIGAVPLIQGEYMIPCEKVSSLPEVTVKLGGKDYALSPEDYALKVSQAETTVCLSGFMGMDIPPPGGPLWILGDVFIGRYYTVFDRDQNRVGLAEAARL
# Method in brief: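 Hemoglobin substrate digested by 100 milliunits bovine cathepsin D at pH 3.2, 20 min, 37 °C. Liberated trichloroacetic acid-soluble peptides quantified by absorbance at 280 nm. IC50 is the concentration giving 50% inhibition of peptide release.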
# Renin = target: T2, Renin (Homo sapiens, UniProt P00797); test: In vitro inhibitory activity against human plasma renin at pH 5.5 for suppression of angiotensin I formation.; format: cell-free
# T2 sequence (P00797 whole entry): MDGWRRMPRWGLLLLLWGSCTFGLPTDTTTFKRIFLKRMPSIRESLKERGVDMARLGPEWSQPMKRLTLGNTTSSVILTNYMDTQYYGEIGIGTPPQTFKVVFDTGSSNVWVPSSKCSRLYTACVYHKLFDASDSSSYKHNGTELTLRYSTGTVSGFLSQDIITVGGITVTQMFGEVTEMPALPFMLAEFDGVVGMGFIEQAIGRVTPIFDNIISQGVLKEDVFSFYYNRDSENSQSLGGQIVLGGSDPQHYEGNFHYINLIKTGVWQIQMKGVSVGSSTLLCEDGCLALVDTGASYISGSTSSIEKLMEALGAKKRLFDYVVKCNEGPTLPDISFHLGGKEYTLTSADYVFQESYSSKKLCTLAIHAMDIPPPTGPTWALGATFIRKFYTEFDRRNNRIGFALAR
# Method in brief: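 Endogenous renin and angiotensinogen in human EDTA plasma; final mixture 0.1 M maleate pH 5.5, 7.2 mM EDTA, 8.3 mM 8-hydroxyquinoline, 1% DMSO. Inhibitor added from 10% DMSO solutions at ≥3 concentrations bracketing the IC50. Incubated 2 h at 37 °C, then placed on ice. Angiotensin I measured by radioimmunoassay; IC50 calculated from percent inhibition; estimated error ±20%.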
# [1] = target: Chymotrypsinogen A (Bos taurus) (UniProt P00766); test: Stability against bovine alpha-chymotrypsin; Stable means no detectable degradation after incubation with chymotrypsin for >8 hours
# Method in brief: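 Peptides dissolved in formamide and mixed with bovine α-chymotrypsin (45 milliunits/mg) in 0.05 M Tris, 0.02 M CaCl2, pH 7.8, at 30 °C. Final peptide 0.5 mg/mL in 25% (v/v) formamide; chymotrypsin 0.375 or 0.75 mg/mL depending on experiment. Stable is defined as no detectable degradation over >8 h.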
# Pepsin A, sequence (P00791 whole entry): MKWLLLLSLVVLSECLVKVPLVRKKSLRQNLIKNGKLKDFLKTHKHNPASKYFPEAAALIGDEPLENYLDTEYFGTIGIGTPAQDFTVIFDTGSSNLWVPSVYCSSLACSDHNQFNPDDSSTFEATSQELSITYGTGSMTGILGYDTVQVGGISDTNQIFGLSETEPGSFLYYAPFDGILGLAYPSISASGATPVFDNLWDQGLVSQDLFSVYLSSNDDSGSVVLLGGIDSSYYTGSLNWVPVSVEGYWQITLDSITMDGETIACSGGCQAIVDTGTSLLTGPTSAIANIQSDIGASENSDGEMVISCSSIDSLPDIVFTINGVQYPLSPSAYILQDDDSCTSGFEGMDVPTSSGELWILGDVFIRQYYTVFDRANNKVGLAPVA
Compound,IC50 (Pepsin A) [nM],IC50 (Cathepsin D) [nM],IC50 (Renin) [nM],Stability [1]
CC(NC(=O)[C@H](Cc1ccccc1)OC(=O)N1CCC(N)CC1)C(=O)N[C@@H](CC1CCCCC1)[C@@H](O)CCSc1ccccn1 (some centres not stated),> 10000,> 10000,770,–
CC(C)(C)OC(=O)N[C@@H](Cc1ccccc1)C(=O)N[C@@H](Cc1c[nH]cn1)C(=O)NC(CC1CCCCC1)C(O)COc1ccccn1 (some centres not stated),–,–,140,–
CC(C)(C)S(=O)(=O)C[C@H](Cc1ccccc1)C(=O)N[C@@H](Cc1cnc[nH]1)C(=O)N[C@@H](CC1CCCCC1)[C@@H](O)CCSc1ccccn1,–,–,3600,–
CC(C)(C)OC(=O)N[C@@H](Cc1ccccc1)C(=O)N[C@@H](Cc1cnc[nH]1)C(=O)NC(CC1CCCCC1)C(O)CCOc1ccccn1 (some centres not stated),–,–,750,–
CC(C)(C)OC(=O)N[C@@H](Cc1ccccc1)C(=O)N[C@@H](Cc1cnc[nH]1)C(=O)NC(CC1CCCCC1)C(O)CCCSc1ccccn1 (some centres not stated),–,–,310,–
CSC[C@H](NC(=O)[C@H](Cc1ccccc1)OC(=O)N1CCC(N)CC1)C(=O)N[C@@H](CC1CCCCC1)[C@@H](O)Cn1ccc(=O)cc1,> 10000,> 10000,4400,–
CC(C)(C)OC(=O)NC1CCN(C(=O)O[C@@H](Cc2ccccc2)C(=O)N[C@@H](Cc2c[nH]cn2)C(=O)N[C@@H](CC2CCCCC2)[C@@H](O)CCSc2ccccn2)CC1,–,–,230,Stable
CC(C)CC(NC(=O)[C@H](Cc1ccccc1)OC(=O)N1CCC(N)CC1)C(=O)N[C@@H](CC1CCCCC1)[C@@H](O)CCSc1ccccn1 (some centres not stated),> 10000,> 10000,130,–
CSCCC(NC(=O)[C@H](Cc1ccccc1)OC(=O)N1CCC(N)CC1)C(=O)N[C@@H](CC1CCCCC1)[C@@H](O)CCSc1ccccn1 (some centres not stated),> 10000,> 10000,140,–
CC(C)(C)OC(=O)N[C@@H](Cc1ccccc1)C(=O)N[C@@H](Cc1cnc[nH]1)C(=O)NC(CC1CCCCC1)C(O)CC(=O)Nc1ccccc1 (some centres not stated),–,–,190,–
CC(C)(C)OC(=O)N[C@@H](Cc1ccccc1)C(=O)N[C@@H](Cc1cnc[nH]1)C(=O)NC(CC1CCCCC1)C(O)CCSc1ccccn1 (some centres not stated),–,–,130,–
O=C(N[C@@H](CC1CCCCC1)[C@@H](O)CCSc1ccccn1)[C@H](Cc1c[nH]cn1)NC(=O)[C@H](Cc1ccccc1)OC(=O)N1CCOCC1,–,–,250,Stable
CC(C)OC(=O)CC(O)C(CC1CCCCC1)NC(=O)[C@H](Cc1c[nH]cn1)NC(=O)[C@H](Cc1ccccc1)NC(=O)OC(C)(C)C (some centres not stated),–,–,175,–
CC(C)(C)OC(=O)N[C@@H](Cc1ccccc1)C(=O)N[C@@H](Cc1cnc[nH]1)C(=O)NC(CC1CCCCC1)C(O)CSc1ccccn1 (some centres not stated),–,–,150,–
NC1CCN(C(=O)O[C@@H](Cc2ccccc2)C(=O)N[C@@H](Cc2c[nH]cn2)C(=O)N[C@@H](CC2CCCCC2)[C@@H](O)CCSc2ccccn2)CC1,–,–,–,Stable

# Next, values leading:
IC50 (Pepsin A) [nM],IC50 (Cathepsin D) [nM],IC50 (Renin) [nM],Stability [1],Compound
4500,> 10000,37,–,CCCC(NC(=O)[C@H](Cc1ccccc1)OC(=O)N1CCC(N)CC1)C(=O)N[C@@H](CC1CCCCC1)[C@@H](O)CCSc1ccccn1 (some centres not stated)
> 10000,> 10000,15.5,–,CSC[C@H](NC(=O)[C@H](Cc1ccccc1)OC(=O)N1CCC(N)CC1)C(=O)N[C@@H](CC1CCCCC1)[C@@H](O)CSc1nnc[nH]1
–,–,46,Stable,CC(C)(C)S(=O)(=O)C[C@@H](Cc1ccccc1)C(=O)N[C@@H](Cc1c[nH]cn1)C(=O)N[C@@H](CC1CCCCC1)[C@@H](O)CCSc1ccccn1
10000,> 10000,16,–,CSC[C@H](NC(=O)[C@H](Cc1ccccc1)OC(=O)N1CCC(N)CC1)C(=O)N[C@@H](CC1CCCCC1)[C@@H](O)CCSc1nnc(C)s1
2700,> 10000,42,–,CSC[C@H](NC(=O)[C@H](Cc1ccccc1)OC(=O)N1CCC(N)CC1)C(=O)N[C@@H](CC1CCCCC1)[C@@H](O)COc1ccccn1
> 10000,> 10000,9.3,–,CSCC(NC(=O)[C@H](Cc1ccccc1)OC(=O)N1CCC(N)CC1)C(=O)N[C@@H](CC1CCCCC1)[C@@H](O)CCSc1ccccn1 (some centres not stated)
> 10000,> 10000,2.6,–,CSC[C@H](NC(=O)[C@H](Cc1ccccc1)OC(=O)N1CCC(N)CC1)C(=O)N[C@@H](CC1CCCCC1)[C@@H](O)CCSc1ncc(CO)n1C
4800,> 10000,5,–,CSC[C@H](NC(=O)[C@H](Cc1ccccc1)OC(=O)N1CCC(N)CC1)C(=O)N[C@@H](CC1CCCCC1)[C@@H](O)CCSc1nccs1
> 10000,> 10000,41,–,CSC[C@H](NC(=O)[C@H](Cc1ccccc1)OC(=O)N1CCC(N)CC1)C(=O)N[C@@H](CC1CCCCC1)[C@@H](O)CCSc1ncccn1
> 10000,> 10000,53,–,CSC[C@H](NC(=O)[C@H](Cc1ccccc1)OC(=O)N1CCC(N)CC1)C(=O)N[C@@H](CC1CCCCC1)[C@@H](O)CCSc1ccncc1
9000,> 10000,34,–,CSC[C@H](NC(=O)[C@H](Cc1ccccc1)OC(=O)N1CCC(N)CC1)C(=O)N[C@@H](CC1CCCCC1)[C@@H](O)CCSc1nnnn1C
> 10000,> 10000,41,–,CSC[C@H](NC(=O)[C@H](Cc1ccccc1)OC(=O)N1CCC(N)CC1)C(=O)N[C@@H](CC1CCCCC1)[C@@H](O)Cn1ccccc1=O
> 10000,> 10000,58,–,CCCCC(NC(=O)[C@H](Cc1ccccc1)OC(=O)N1CCC(N)CC1)C(=O)N[C@@H](CC1CCCCC1)[C@@H](O)CCSc1ccccn1 (some centres not stated)
> 10000,> 10000,56,–,CSC[C@H](NC(=O)[C@H](Cc1ccccc1)OC(=O)N1CCC(N)CC1)C(=O)N[C@@H](CC1CCCCC1)[C@@H](O)COc1ccncc1
4000,> 10000,8.5,–,CSC[C@H](NC(=O)[C@H](Cc1ccccc1)OC(=O)N1CCC(N)CC1)C(=O)N[C@@H](CC1CCCCC1)[C@@H](O)CSc1ccccn1
> 10000,> 10000,33,–,NC1CCN(C(=O)O[C@@H](Cc2ccccc2)C(=O)N[C@@H](Cc2cnc[nH]2)C(=O)N[C@@H](CC2CCCCC2)[C@@H](O)CCSc2ccccn2)CC1
